Reference: ChEMBL document CHEMBL3407477, “Synthesis and biological evaluation of compact, conformationally constrained bifunctional opioid agonist - neurokinin-1 antagonist peptidomimetics” (Eur J Med Chem, 2015)
Calls of active or inactive are those of the source.

Legend:
[1] = organism: Rattus norvegicus; test: Antinociceptive activity in Wistar rat at 0.1 to 1 nmol, it after 30 mins by tail flick test; assay type: functional, organism-based
In short: (§1)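 Naive male Wistar rats (250-300 g) with i.t. catheters received a single i.t. injection in water for injection (5 µl plus 10 µl flush), 7 days after catheter implantation. Tail-flick latency to a light-bulb heat stimulus at two-thirds of tail length was read 30 min post-dose (timepoints up to 180 min), with a 9 s cut-off. Data are %MPE = (TL-BL)/(cut-off-BL)×100, 7-12 rats/group, ANOVA with Bonferroni.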

[2] = organism: Rattus norvegicus; test: Antinociceptive activity in Wistar rat at 1 nmol, it after 30 mins by tail flick test; assay type: functional; in short: as §1
[3] = organism: Rattus norvegicus; test: Antiallodynic effect in Wistar rat chronic constriction injury model at 1 nmol, it measured 7 days post CCI challenge by Von Frey test; assay type: functional
In short: (§2)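 Male Wistar rats (300-350 g) with i.t. catheters (L4-L6) had CCI made by four loose silk ligatures on the right sciatic nerve. On day 7 they received a single i.t. dose in water for injection. Mechanical allodynia was measured 30 min later with an automatic von Frey device (0.5-26 g) on the midplantar hind paw. Data are %MPE, 6-12 rats/group, ANOVA with Bonferroni.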

[4] = tested on: Rattus norvegicus; test: Antiallodynic effect in Wistar rat chronic constriction injury model assessed as tolerance to neuropathic pain at 1 nmol, it qd for 6 days administered from 7 days post CCI challenge to day 13 by Von Frey test; assay type: functional, organism-based
In short: (§3)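 CCI Wistar rats received once-daily i.t. injections (morphine 3.5 nmol, hybrids 1 nmol, in water for injection) from day 7 to day 13 after CCI. Von Frey and 5 °C cold plate tests were run 30 min after each dose. Data are %MPE and AUC, 12-16 rats/group, ANOVA with Bonferroni.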

[5] = tested on: Rattus norvegicus; test: Antiallodynic effect in Wistar rat chronic constriction injury model assessed as tolerance to neuropathic pain at 1 nmol, it qd for 6 days administered from 7 days post CCI challenge to day 13 by cold plate test; assay type: functional, organism-based; in short: as §3
[6] = organism: Rattus norvegicus; test: Toxicity in Wistar rat chronic constriction injury model at 1 nmol, it measured 7 days post CCI challenge; assay type: organism-based; conditions: in vivo, icv_or_intrathecal, 168 h
[7] = tested on: Rattus norvegicus; test: Antinociceptive activity in it dosed Wistar rat after 30 mins by tail flick test; assay type: functional; in short: as §1
[8] = organism: Rattus norvegicus; test: Selectivity ratio of Ki for rat brain DOR to Ki for rat brain MOR
[9] = organism: Rattus norvegicus; test: Reduction of hyperalgesia in Wistar rat chronic constriction injury model at 1 nmol, it measured 7 days post CCI challenge by cold plate test; assay type: functional, organism-based
In short: (§4)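 In catheterized male Wistar rats with sciatic CCI, a single i.t. dose in water for injection was given on day 7. Thermal hyperalgesia was measured 30 min later as latency to hind-paw shake on a 5 °C cold plate. Data are %MPE, 6-12 rats/group, ANOVA with Bonferroni.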

[10] = organism: Rattus norvegicus; test: Antiallodynic effect in Wistar rat chronic constriction injury model at 0.1 to 1 nmol, it measured 7 days post CCI challenge by Von Frey test; assay type: functional, organism-based; in short: as §2
[11] = organism: Rattus norvegicus; test: Toxicity in Wistar rat chronic constriction injury model at 9.5 nmol, it measured 7 days post CCI challenge; assay type: organism-based; conditions: in vivo, icv_or_intrathecal, 168 h
[12] = tested on: Rattus norvegicus; test: Antiallodynic effect in it dosed Wistar rat measured 7 days post CCI challenge by Von Frey test; assay type: functional; in short: as §2
[13] = tested on: Rattus norvegicus; test: Reduction of hyperalgesia in it dosed Wistar rat measured 7 days post CCI challenge by cold plate test; assay type: functional; in short: as §4
[14] = tested on: Rattus norvegicus; test: Antinociceptive activity in Wistar rat up to 1.21 umol/kg, iv after 30 mins by tail flick test; assay type: functional, organism-based
[15] = organism: Rattus norvegicus; test: Antinociceptive activity in Wistar rat at 1 to 50 nmol, it after 30 mins by tail flick test; assay type: functional, organism-based
In short: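 Male Wistar rats (250-300 g), naive, with chronic i.t. catheters inserted through the atlanto-occipital membrane to L4-L6 under pentobarbital anaesthesia. Tested on day 7 after implantation. Drug in water for injection was given as a single 5 µl i.t. injection, then 10 µl flush. Tail-flick (light-bulb heat at two-thirds tail length, 9 s cut-off) was read 30 min post-dose. Values are %MPE vs baseline; 7-12 rats/group; ANOVA/Bonferroni.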

[16] = tested on: Rattus norvegicus; test: Toxicity in Wistar rat assessed as death at 9.5 nmol, iv; assay type: organism-based; conditions: in vivo
[17] = tested on: Rattus norvegicus; test: Toxicity in Wistar rat assessed as seizures at 9.5 nmol, iv; assay type: organism-based; conditions: in vivo
[18] = organism: Rattus norvegicus; test: Antiallodynic effect in Wistar rat chronic constriction injury model at 0.001 to 1 nmol, it measured 7 days post CCI challenge by Von Frey test; assay type: functional, organism-based; in short: as §2
[19] = organism: Rattus norvegicus; test: Antinociceptive activity in Wistar rat at 0.001 to 0.1 nmol, it after 30 mins by tail flick test; assay type: functional, organism-based; in short: as §1
[20] = target: T1, Substance-P receptor (Homo sapiens, UniProt P25103); test: Displacement of [3H]SP from human NK1 receptor expressed in CHO cells after 20 mins by liquid scintillation counting analysis; assay type: cell-based
In short: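 Membranes from hNK1/CHO cells (20 µg) were incubated with 0.4 nM [3H]SP and six test concentrations in duplicate. Buffer was 50 mM Tris pH 7.4 with 5 mM MgCl2, bacitracin, bestatin, captopril and PMSF, for 20 min at 25 °C. Nonspecific binding was defined with 10 µM SP. Samples were filtered on PEI-soaked GF/B, counted by scintillation, three independent experiments. Ki by Cheng-Prusoff from nonlinear-regression IC50.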

[21] = target: T1, Substance-P receptor; test: Antagonist activity at human NK1 receptor expressed in CHO cells by luminescence assay in presence of SP peptide; assay type: cell-based; conditions: read-out: pA2 (converted)
[22] = target: Delta-type opioid receptor (Rattus norvegicus, UniProt P33533); test: Displacement of [3H]DSLET from rat brain DOR after 2 hrs
In short: (§5)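 Rat brain membranes were incubated 2 h at 0 °C with 0.72 nM [3H]DAMGO (MOR) or 0.78 nM [3H]DSLET (DOR). IC50 came from log-dose displacement curves.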

[23] = target: Mu-type opioid receptor (Rattus norvegicus, UniProt P33535); test: Displacement of [3H]DAMGO from rat brain MOR after 2 hrs; in short: as §5
[24] = target: Delta-type opioid receptor (Mus musculus, UniProt P32300); test: Activation of DOR in mouse vas deferens
In short: (§6)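 Isolated guinea pig ileum (MOR) and mouse vas deferens (DOR) bioassays. A [Leu5]enkephalin standard dose-response curve was run on each tissue preparation, and test IC50 values were normalized to it. Values are means of 3-4 experiments.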

[25] = target: Mu-type opioid receptor (Cavia porcellus, UniProt P97266); test: Activation of MOR in guinea pig ileum; assay type: tissue-based; in short: as §6
[26] = target: Mu-type opioid receptor (Cavia porcellus) (UniProt P97266); test: Partial agonist activity at MOR in guinea pig ileum; assay type: tissue-based; in short: as §6
[27] = target: Mu-type opioid receptor (Cavia porcellus) (UniProt P97266); test: Antagonist activity at MOR in guinea pig ileum; assay type: tissue-based

Chain of Delta-type opioid receptor (Mus musculus, UniProt P32300) (P32300 whole entry): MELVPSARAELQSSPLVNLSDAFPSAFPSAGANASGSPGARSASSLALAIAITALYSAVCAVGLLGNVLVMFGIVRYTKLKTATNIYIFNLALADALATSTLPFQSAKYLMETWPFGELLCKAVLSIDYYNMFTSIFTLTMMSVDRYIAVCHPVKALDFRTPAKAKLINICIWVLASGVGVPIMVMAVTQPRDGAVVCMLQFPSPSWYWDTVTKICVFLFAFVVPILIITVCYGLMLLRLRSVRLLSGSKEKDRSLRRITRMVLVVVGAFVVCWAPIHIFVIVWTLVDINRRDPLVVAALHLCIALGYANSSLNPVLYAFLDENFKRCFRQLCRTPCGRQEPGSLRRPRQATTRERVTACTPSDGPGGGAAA
T1 sequence (P25103 whole entry): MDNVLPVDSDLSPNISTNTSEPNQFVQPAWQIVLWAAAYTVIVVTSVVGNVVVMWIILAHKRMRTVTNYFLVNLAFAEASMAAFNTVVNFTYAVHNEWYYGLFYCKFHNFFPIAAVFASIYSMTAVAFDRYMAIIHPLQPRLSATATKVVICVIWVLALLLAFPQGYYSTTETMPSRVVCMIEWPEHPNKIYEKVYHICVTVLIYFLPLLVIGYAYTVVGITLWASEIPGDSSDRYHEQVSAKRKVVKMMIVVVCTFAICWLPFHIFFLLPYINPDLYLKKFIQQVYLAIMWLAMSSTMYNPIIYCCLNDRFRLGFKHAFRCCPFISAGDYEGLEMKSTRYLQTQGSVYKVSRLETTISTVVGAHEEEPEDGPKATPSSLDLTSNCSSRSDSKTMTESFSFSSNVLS
Chain of Mu-type opioid receptor (Rattus norvegicus, UniProt P33535) (P33535 whole entry): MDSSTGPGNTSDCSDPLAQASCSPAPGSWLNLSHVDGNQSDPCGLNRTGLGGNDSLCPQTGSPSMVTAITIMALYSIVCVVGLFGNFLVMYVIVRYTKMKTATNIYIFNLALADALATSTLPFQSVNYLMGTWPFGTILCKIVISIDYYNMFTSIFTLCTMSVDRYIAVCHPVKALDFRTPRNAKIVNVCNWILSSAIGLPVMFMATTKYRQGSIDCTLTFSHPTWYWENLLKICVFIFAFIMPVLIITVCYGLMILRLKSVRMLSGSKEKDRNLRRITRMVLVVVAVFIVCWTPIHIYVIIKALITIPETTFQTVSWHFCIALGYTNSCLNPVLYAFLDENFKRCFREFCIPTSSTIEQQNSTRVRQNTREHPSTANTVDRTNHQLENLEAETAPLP
Chain of Mu-type opioid receptor (Cavia porcellus, UniProt P97266) (P97266 whole entry): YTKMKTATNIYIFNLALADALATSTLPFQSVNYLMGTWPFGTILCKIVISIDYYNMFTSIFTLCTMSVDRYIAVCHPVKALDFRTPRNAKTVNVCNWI
Chain of Mu-type opioid receptor (Cavia porcellus) (P97266 whole entry): as above
Chain of Delta-type opioid receptor (Rattus norvegicus, UniProt P33533) (P33533 whole entry): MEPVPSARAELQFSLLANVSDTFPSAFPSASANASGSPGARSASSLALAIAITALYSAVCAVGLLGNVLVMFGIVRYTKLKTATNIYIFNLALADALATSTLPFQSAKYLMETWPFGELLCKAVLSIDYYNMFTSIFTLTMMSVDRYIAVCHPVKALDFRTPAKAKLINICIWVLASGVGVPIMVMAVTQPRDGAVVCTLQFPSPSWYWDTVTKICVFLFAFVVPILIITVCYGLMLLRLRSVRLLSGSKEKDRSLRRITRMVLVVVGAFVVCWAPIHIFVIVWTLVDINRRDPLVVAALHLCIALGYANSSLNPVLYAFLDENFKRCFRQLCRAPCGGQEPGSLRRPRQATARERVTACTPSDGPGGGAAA

In the case of `Cc1cc(O)cc(C)c1C[C@H](N)C(=O)N[C@H](CCCNC(=N)N)C(=O)N[C@H]1Cc2ccccc2CN(CC(=O)N(C)Cc2cc(C(F)(F)F)cc(C(F)(F)F)c2)C1=O`, the Activity [1] is reported as “Active”, the MPE [2] is reported as 30% and the MPE [3] is reported as 60%. The Activity [4] was “Active”, the Activity [5] was “Active” and the Activity [6] was “Non-toxic”. For the same compound, the ED50 [7] was 1.66 nmol, the Ratio Ki [8] was 25 and the Activity [9] was “Active”. For the same compound, the Activity [10] was “Active”, the Activity [11] was “Toxic” and the ED50 [12] was 1.05 nmol. For the same compound, the ED50 [13] was 1.14 nmol.
With `CC(=O)N[C@H]1Cc2ccccc2CN(CC(=O)N(C)Cc2cc(C(F)(F)F)cc(C(F)(F)F)c2)C1=O` the Activity [14] was “inactive”, the Activity [15] was “Active” and the Activity [16] was “Toxic”. For the same compound, the Activity [17] was “Toxic”, the Activity [9] was “Active” and the Activity [10] was “Active”.
In the case of `Cc1cc(O)cc(C)c1C[C@H](N)C(=O)N[C@H](CCCNC(=N)N)C(=O)N[C@H]1Cc2ccccc2CN(CC(N)=O)C1=O`, the Activity [18] is reported as “Active”, the Ratio Ki [8] is reported as 4 and the Activity [9] is reported as “Active”. For the same compound, the Activity [19] was “Active”.
For `Cc1cc(O)cc(C)c1C[C@H](N)C(=O)N[C@H](CCCNC(=N)N)C(=O)N[C@H]1Cc2ccccc2CN(CCC(=O)N(Cc2cc(C(F)(F)F)cc(C(F)(F)F)c2)CC(C)C)C1=O`, the Ki [20] was 743 nM.
`Cc1cc(O)cc(C)c1C[C@H](N)C(=O)N[C@H](CCCNC(=N)N)C(=O)N[C@H]1Cc2ccccc2CN(CCC(=O)N(C)Cc2cc(C(F)(F)F)cc(C(F)(F)F)c2)C1=O` showed a Kb [21] of 912 nM, a Ki [20] of 59.7 nM and a Ratio Ki [8] of 25.3. For the same compound, the Ki [22] was 2.14 nM, the Ki [23] was 0.08 nM and the IC50 [24] was 6.2 nM. The IC50 [25] was 11.3 nM.
In the case of `Cc1cc(O)cc(C)c1C[C@H](N)C(=O)N[C@H](CCCNC(=N)N)C(=O)N[C@H]1Cc2ccccc2CN(CC(=O)N(C)Cc2ccccc2)C1=O`, the Ratio Ki [8] is reported as 24.8.
`Cc1cc(O)cc(C)c1C[C@H](N)C(=O)N[C@H](CCCNC(=N)N)C(=O)N[C@H]1Cc2ccccc2CN(CC(=O)NCc2ccccc2)C1=O` gave a Ki [20] of 6190 nM, a Ratio Ki [8] of 4.4 and a Ki [22] of 0.62 nM. It also gave a Ki [23] of 0.14 nM, an IC50 [24] of 3.5 nM and an IC50 [25] of 4.44 nM.
Work on `Cc1cc(O)cc(C)c1C[C@H](N)C(=O)N[C@H](CCCNC(=N)N)C(=O)N[C@H]1Cc2ccccc2CN(CC(=O)N(Cc2cc(C(F)(F)F)cc(C(F)(F)F)c2)CC(C)C)C1=O` yielded an Activity [26] of 19.7 nM, a Ki [20] of 35 nM and an IC50 [24] of 14.5 nM. It also gave a Ke [27] of 12.7 nM.
